Source: PMC3794531 (Biomolecules & Therapeutics, 2012)
pEC50: −log10 of the molar value.

Legend:
[1] = test system: colon cancer-induced mice; test: In vivo survival test in colon cancer-induced mice; conditions: intravenous, n=4
Method in brief: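 Mice were anesthetized and the cecum exteriorized by laparotomy. CT26 cells (1×10^6 in 50 μl) were injected into the cecal wall, then the gut was returned and the incision closed (surgical orthotopic implantation). Test compounds were given intravenously, and survival was followed over the experimental period.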

[2] = Proportion of total lactone form in PBS, MCF7 cell lysates and rat plasma; type: in vitro ADME; conditions: 37℃
Method in brief: (§1)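 Test compound (5 μM) was incubated at 37℃ in PBS, rat plasma, or MCF7 lysate. Lysate was prepared by adding PMSF, sonicating 10 sec, and centrifuging at 4℃ and 13,200 rpm for 15 min. Samples taken over time up to 120 min were quenched in ice-cold acetonitrile and centrifuged. Supernatant was diluted in 10 mM K2HPO4 pH 7.4 and run on C18 HPLC (K2HPO4:acetonitrile 62:38, 1 ml/min) with fluorescence detection (ex 380/em 540 nm). Data are mean ± SD.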

[3] = Stability test in PBS, MCF7 cell lysates and rat plasma; type: in vitro ADME; conditions: 5 μM, 37℃
Method in brief: as §1

[4] = test system: HT29; test: MTT cytotoxicity test in HT29 cells; type: cell-based; conditions: Homo sapiens, HT-29, 72 h
Method in brief: (§2)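 Cells were grown in DMEM with 10% FBS, 100 unit/ml penicillin and 0.1 mg/ml streptomycin at 37℃ and 5% CO2, and split near 80% confluency. They were seeded at 1×10^5 cells/well and cultured 24 h to ~80% confluency, then exposed to test compound for 72 h. MTT (0.5 mg/ml in serum-free medium) was added for 2 h, and absorbance was read at 540 nm. Data are mean ± SD.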

[5] = ref Kawato et al., 1991; cited from earlier work
[6] = sodium phosphate (pH 7), 120 min; ref Tallman et al., 2005; cited from earlier work
[7] = test system: CT26; test: MTT cytotoxicity test in CT26 cells; type: cell-based
Method in brief: as §2

[8] = test system: MCF7 cells; test: MTT cytotoxicity test in MCF7 cells; type: cell-based; conditions: Homo sapiens, MCF7, 72 h
Method in brief: as §2

## CCc1c2c(nc3ccc(O)cc13)-c1cc3c(c(=O)n1C2)COC(=O)[C@]3(O)CC [SN-38, 7-ethyl-10-hydroxy-camptothecin]
[1]
  survived longer than the irinotecan-administered group: at least 2 weeks
[2]; MCF7 lysates
  proportion of the lactone form at 120 min: around 40%
[2]; PBS
  proportion of the lactone form at 120 min: around 40%
[2]; all 3 conditions (PBS, MCF7 lysates, plasma)
  proportion of the lactone form at 120 min: 30-40%
[2]; early time points, all 3 conditions (PBS, MCF7 lysates, plasma), 5 μM
  initial proportion of the lactone form: 80-90%
[2]; rat plasma
  proportion of the lactone form at 120 min: ~ 30%
[3]; MCF7 lysates, up to 120 min
  stability in MCF7 lysates: rather unstable
[3]; PBS
  compound remaining after 120 min: ~80%
[3]; rat plasma
  compound remaining after 120 min: about 60%
[4]
  pEC50: 5.88
[5]
  potency relative to irinotecan in terms of in vitro cytotoxicity: 100 fold
[6]
  percentage of SN-38 lactone remaining: around 40%
[7]; MTT assay, CT26 and HT29 (Fig. 2)
  potency compared with irinotecan: much more potent than the parent compound irinotecan
[7]; Mus musculus, CT26, 72 h
  pEC50: 4.76
[8]
  pEC50: 6.61

## CCc1c2c(nc3ccc(OC(=O)N4CCC(N5CCCCC5)CC4)cc13)-c1cc3c(c(=O)n1C2)COC(=O)[C@]3(O)CC [irinotecan]
[1]
  survival time: < 28 days
